Here are results for two molecules from PMC11969444 (RSC Advances, 2025).

In assay [1] the target is β-glucosidase. Briefly: In vitro β-glucosidase inhibitory assay. In kind it is biochemical. Particulars: read-out: β-Glucosidase IC50 ± SEM; mean ± standard error of the mean. The essentials:
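β-Glucosidase solution (0.5 U mL−1) was preincubated with test compound at varying concentrations in 0.1 M phosphate buffer, pH 6.9, at 37 °C for 15 min. The reaction was started with 5 mM p-nitrophenyl-β-D-glucopyranoside solution in the same buffer and run at 37 °C for 15 min. It was stopped with 0.2 M sodium carbonate and read at 405 nm. Controls were a sample-free reaction and an enzyme-free blank.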

Assay [2] deals with PGLT-induced diabetic rats. Briefly: Blood glucose level in PGLT-induced diabetes. The format is in vivo. The essentials:
(§1)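 Rats were given PGLT to induce diabetes and treated with test compounds for 28 days. Blood glucose and body weight were recorded on days 1, 7, 14, 21 and 28. Serum was assayed for TG, total CH, LDL, HDL, SGOT, SGPT and ALP. Groups were normal control, diabetic control and treated, n = 8 per group, shown as mean ± SEM. Treated groups were compared with diabetic control by one-way ANOVA with Dunnett's post hoc test.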

Assay [3] can be described thus: Effect on body weights. In kind it is in vivo, rats. The essentials: as §1
The test system of assay [4] is PGLT-induced diabetic rats. Briefly: Antihyperlipidemic effects. Particulars: 10 mg kg^−1, 28 days. The format is in vivo. The essentials:
as §1

For assay [5], the system named is PGLT-induced diabetic rats. Briefly: Serum hepatic marker enzymes. The format is in vivo. The conditions noted are these: 10 mg kg^−1, serum. In outline:
as §1

A word on the IC50: it is the concentration at which inhibition is half-maximal. As for `C[C@H]1O[C@H](O[C@H]2[C@H](O)[C@@H](O)[C@@H](O[C@H]3[C@H](O)[C@@H](O)C(O)O[C@@H]3CO)O[C@@H]2CO)[C@H](O)[C@@H](O)[C@@H]1N[C@H]1C=C(CO)[C@@H](O)[C@H](O)[C@H]1O` (some centres unmarked) [Acarbose, acarbose], in assay [1], the IC50 stood at […].
In the case of `O=[N+]([O-])c1ccc(O[C@@H]2O[C@H](CO)[C@@H](O)[C@H](O)[C@H]2O)cc1` [PGLT, p-nitrophenyl-β-D-glucopyranoside], the Blood glucose level in assay [2] (10 mg kg^−1, 1st day) is 402.22 ± 4.97 mg per dL; in assay [2] (10 mg kg^−1, 7th day), 229.56 ± 4.80 mg per dL; in assay [2] (10 mg kg^−1, 14th day), 154.06 ± 4.59 mg per dL; in assay [2] (10 mg kg^−1, 21st day), 119.70 ± 4.87 mg per dL; in assay [2] (10 mg kg^−1, 28th day, listed as p-Nitrophenyl-β-D-glucopyranoside (PGLT)) it was 102.27 ± 4.31 mg per dL; in assay [2] (10 mg kg^−1, 28th day, listed as p-nitrophenyl-β-D-glucopyranoside (PGLT)), 102.27 ± 4.31 mg per dL. The Body weight is 20.16 ± 1.71 in assay [3] (10 mg kg^−1, 1st day); 19.88 ± 1.81 in assay [3] (10 mg kg^−1, 7th day); 20.01 ± 1.61 in assay [3] (10 mg kg^−1, 14th day); 19.70 ± 1.69 in assay [3] (10 mg kg^−1, 21st day); 19.66 ± 1.51 in assay [3] (10 mg kg^−1, 28th day). Further, the weight loss in assay [3] (day 1 to day 28, PGLT-treated group) amounted to 2.48%. Also, the HDL in assay [4] was found to be 55.72 ± 2.01 mg/dL. In assay [4], the LDL came to 87.58 ± 2.96 mg/dL. In assay [4], the TG came to 96.36 ± 4.51 mg/dL. For the same molecule, the “Total CH” value in assay [4] was 104.73 ± 4.83 mg/dL. The ALP in assay [5] was 171.04 ± 3.91 IU. This molecule had an SGOT in assay [5] of 21.39 ± 1.79 IU. In assay [5], this molecule registered an SGPT of 21.17 ± 1.88 IU.
